Test results as given in ChEMBL document CHEMBL1145431, “Improved anti-osteoporosis potency and reduced endometrial membrane hyperplasia during hormone replacement therapy with estrogen-RGD peptide conjugates” (2007).
Where a SMILES comes first, the peptide text is derived from it. The star is where a group is joined. X1 = C[C@]12CC[C@@H]3c4ccc(OCC(=O)*)cc4CC[C@H]3[C@@H]1CCC2O

Tests used:
Type in all cases: functional
[1] = system: Mus musculus; assay: Effect on serum phosphorous Concentration in mouse at 0.110 mmol/kg, po
How it was run: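 Oral OVX Kuiming mouse model, dosed daily for 4 weeks at 110.3 × 10-3 mmol/kg in 0.5% CMC. Retro-orbital blood stood 30 min at room temperature and was spun at 3000 g for 20 min. Serum kept at -20 °C. Calcium read by o-methylphenolphthalein complexone, phosphorus by molybdenum blue, ALP by activity on disodium phenylphosphate substrate.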

[2] = system: Mus musculus; assay: Effect on liver weight in mouse at 0.1103 mmol/kg, po
How it was run: (§1)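 Female Kuiming mice (7 weeks old, 30.7 ± 3.1 g) under abdominal OVX, sham group abdominorotomy only. From day 5 after surgery, dosed orally once daily for 4 weeks at 110.3 × 10-3 mmol/kg in 0.5% CMC (0.2 mL), vehicle group CMC alone. Blood drawn retro-orbitally, then left femur and organs removed under pentobarbital (40.0 mg/kg, i.p.).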

[3] = system: Mus musculus; assay: Effect on spleen weight in ovariectomized mouse at 0.1103 mmol/kg, ip once daily for 4 weeks
How it was run: (§2)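 Female Kuiming mice (7 weeks old, 30.7 ± 3.1 g), abdominal OVX under pentobarbital (40.0 mg/kg i.p.). From day 5 after surgery, i.p. injection once daily for 4 weeks, compound in aqueous 0.5% CMC prepared just before use. The day after the last dose, mice were anesthetized and killed, and lungs, livers, spleens and uteri were removed and weighed directly. n = 12, ANOVA, p < 0.05.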

[4] = system: Mus musculus; assay: Effect on uterus weight in ovariectomized mouse at 0.1103 mmol/kg, ip once daily for 4 weeks; how it was run: as §2
[5] = system: Mus musculus; assay: Effect on calcium level in mouse femur at 0.055 mmol/kg, ip
How it was run: (§3)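 Dose-response in OVX Kuiming mice, i.p. daily for 4 weeks in 0.5% CMC at 11.03, 55.15 or 110.3 × 10-3 mmol/kg. Left femur: length, then defatting, drying at 120 °C for 6 h (dry weight), ashing at 800 °C for 8 h. Ash/dry ratio gives mineral content. Ash Ca and P measured colorimetrically. Liver, lung and spleen weighed directly. n = 12, ANOVA.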

[6] = system: Mus musculus; assay: Effect on serum calcium level in mouse at 0.1103 mmol/kg, ip
How it was run: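 OVX Kuiming mice dosed i.p. daily for 4 weeks in 0.5% CMC. Blood taken retro-orbitally on the day after the last dose, stood 30 min, spun at 3000 g for 20 min, serum stored at -20 °C. Calcium by o-methylphenolphthalein complexone, phosphorus by molybdenum blue, ALP by activity with disodium phenylphosphate substrate.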

[7] = system: Mus musculus; assay: Effect on mineral level in mouse femur at 0.011 mmol/kg, ip; conditions: in the assay text read “0.11 mmol/kg” for “0.011 mmol/kg”; how it was run: as §3
[8] = system: Mus musculus; assay: Effect on dry weight of femur in recipient mouse at 0.011 mmol/kg, ip; how it was run: as §3
[9] = system: Mus musculus; assay: Effect on spleen weight in mouse at 0.011 mmol/kg, ip; how it was run: as §3
[10] = system: Mus musculus; assay: Effect on femur length in recipient mouse at 0.055 mmol/kg, ip; how it was run: as §3
[11] = system: Mus musculus; assay: Effect on mineral content in mouse at 0.1103 mmol/kg, po; how it was run: as §1
[12] = system: Mus musculus; assay: Effect on serum phosphorous level in mouse at 0.055 mmol/kg, ip
How it was run: (§4)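 Dose-response in OVX Kuiming mice, i.p. daily for 4 weeks in 0.5% CMC at 11.03, 55.15 or 110.3 × 10-3 mmol/kg. Serum from retro-orbital blood (3000 g, 20 min). Calcium by o-methylphenolphthalein complexone, phosphorus by molybdenum blue, ALP by activity on disodium phenylphosphate. n = 12, ANOVA.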

[13] = system: Mus musculus; assay: Effect on serum ALP level in mouse at 0.011 mmol/kg, ip; how it was run: as §4
[14] = system: Mus musculus; assay: Effect on lung weight in ovariectomized mouse at 0.1103 mmol/kg, ip once daily for 4 weeks
How it was run: (§5)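 Female Kuiming mice (7 weeks, 30.7 ± 3.1 g) ovariectomized, sham group abdominorotomy. From day 5, i.p. once daily for 4 weeks at 110.3 × 10-3 mmol/kg in 0.5% CMC. Left femur cleaned, length measured, defatted in chloroform-methanol (2:1, 2 × 3 h), dried 120 °C 6 h for dry weight, ashed 800 °C 8 h. Mineral content = ash/dry weight. Ash dissolved in 6 N HCl and diluted. Ca by o-methylphenolphthalein complexone, P by molybdenum blue. Lungs and livers weighed directly.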

[15] = system: Mus musculus; assay: Effect on lenght of femur in mouse at 0.110 mmol/kg, po; how it was run: as §1
[16] = system: Mus musculus; assay: Effect on femur length in ovariectomized mouse at 0.1103 mmol/kg, ip once daily for 4 weeks; how it was run: as §5
[17] = system: Mus musculus; assay: Effect on phosphorous level in mouse femur at 0.011 mmol/kg, ip; conditions: in the assay text read “0.11 mmol/kg” for “0.011 mmol/kg”; how it was run: as §3

| Compound | Activity [1] [mmol/L] | Activity [2] [g] | Activity [3] [mg] | Activity [4] [mg] | Activity [5] [%] | Activity [6] [mmol/L] | Ratio [7] | Activity [8] [mg] | Activity [9] [mg] | Activity [10] [cm] | Ratio [11] [%] | Activity [12] [mmol/L] | Activity [13] [U/L] | Activity [14] [mg] | Activity [15] [cm] | Activity [16] [cm] | Activity [17] [%] |
| --- | --- | --- | --- | --- | --- | --- | --- | --- | --- | --- | --- | --- | --- | --- | --- | --- | --- |
| C[C@]12CC[C@@H]3c4ccc(OCC(=O)N[C@@H](CCCNC(=N)N)C(=O)NCC(=O)N[C@@H](CC(=O)O)C(=O)N[C@@H](CO)C(=O)O)cc4CC[C@H]3[C@@H]1CCC2O (some centres undefined) (X1-RGDS-OH) | 1.6 | 1.329 | 124 | 42.5 | 52.1 | 2.014 | 0.582 | 48.8 | 125 | 1.622 | 52.2 | 1.607 | 40.3 | 173 | 1.635 | 1.642 | – |
| C[C@]12CC[C@@H]3c4ccc(OCC(=O)N[C@@H](CCCNC(=N)N)C(=O)NCC(=O)N[C@@H](CC(=O)O)C(=O)N[C@@H](Cc5ccccc5)C(=O)O)cc4CC[C@H]3[C@@H]1CCC2O (some centres undefined) (X1-RGDF-OH) | 1.6 | 1.339 | 131 | 55.4 | 54.493 | 2.015 | 0.585 | 46.9 | 145 | 1.624 | 52.5 | 1.602 | 38.6 | 169 | 1.626 | 1.635 | 25.46 |
| CC(C)[C@H](NC(=O)[C@H](CC(=O)O)NC(=O)CNC(=O)[C@H](CCCNC(=N)N)NC(=O)COc1ccc2c(c1)CC[C@@H]1[C@@H]2CC[C@]2(C)C(O)CC[C@@H]12)C(=O)O (some centres undefined) (X1-RGDV-OH) | 1.61 | 1.337 | 132 | 50.3 | 57.13 | 2.005 | 0.63 | 50.9 | 156 | 1.643 | 51.9 | 1.586 | 38.5 | 162 | 1.614 | 1.64 | – |
